Source: ChEMBL document CHEMBL4304756, “Second-Generation Tryptamine Derivatives Potently Sensitize Colistin Resistant Bacteria to Colistin” (ACS Med Chem Lett, 2019)
Calls of active or inactive are those of the source. The rule behind the calls is not given here.

Assays:
[1] = tested on: Escherichia coli; test: Potentiation of colistin-induced antibacterial activity against Escherichia coli YD626 assessed as colistin MIC at 50 uM incubated for 16 hrs by broth microdilution method (reference value: 1 ug/ml); format: functional; conditions: YD626, 16 h
[2] = tested on: Escherichia coli; test: Potentiation of colistin-induced antibacterial activity against Escherichia coli YD626 harbouring mcr-1 gene assessed as colistin MIC at 50 uM incubated for 16 hrs by broth microdilution method (reference value: 8 ug/ml); format: functional; conditions: YD626, 16 h
[3] = tested on: Klebsiella pneumoniae; test: Potentiation of colistin-induced antibacterial activity against Klebsiella pneumoniae 2210291 assessed as colistin MIC at 50 uM incubated for 16 hrs by broth microdilution method (reference value: 1 ug/ml); format: functional; conditions: Klebsiella pneumoniae, 2210291, 16 h
[4] = tested on: Klebsiella pneumoniae; test: Potentiation of colistin-induced antibacterial activity against Klebsiella pneumoniae 2210291 harbouring mcr-1 gene assessed as colistin MIC at 50 uM incubated for 16 hrs by broth microdilution method (reference value: 16 ug/ml); format: functional; conditions: Klebsiella pneumoniae, 2210291, 16 h
[5] = tested on: Escherichia coli; test: Potentiation of colistin-induced antibacterial activity against Escherichia coli YD626 harbouring mcr-1 gene assessed as reduction in colistin MIC at 15 uM incubated for 16 hrs by broth microdilution method; format: functional, organism-based
Outline: (§1)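 For the dose-response, colistin MIC was measured against mcr-1 plasmid-bearing E. coli, K. pneumoniae and A. baumannii while the adjuvant concentration was lowered stepwise (30, 15 μM, down to 5 μM). The aim was to find where the MIC rose above the 2 μg/mL CLSI susceptibility breakpoint.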

[6] = tested on: Klebsiella pneumoniae; test: Potentiation of colistin-induced antibacterial activity against Klebsiella pneumoniae 2210291 harbouring mcr-1 gene assessed as reduction in colistin MIC at 5 uM incubated for 16 hrs by broth microdilution method (reference value: 16 ug/ml); format: functional; conditions: Klebsiella pneumoniae, 2210291, 16 h; outline: as §1
[7] = tested on: Acinetobacter baumannii; test: Potentiation of colistin-induced antibacterial activity against Acinetobacter baumannii 17978 harbouring mcr-1 gene assessed as reduction in colistin MIC at 5 uM incubated for 16 hrs by broth microdilution method (reference value: 16 ug/ml); format: functional; conditions: Acinetobacter baumannii, 17978, 16 h; outline: as §1
[8] = tested on: Klebsiella pneumoniae; test: Potentiation of colistin-induced antibacterial activity against Klebsiella pneumoniae B9 assessed as reduction in colistin MIC at 20 uM incubated for 16 hrs by broth microdilution method (reference value: 512 ug/ml); format: functional; conditions: B9, 16 h
[9] = tested on: Klebsiella pneumoniae; test: Potentiation of colistin-induced antibacterial activity against Klebsiella pneumoniae B9 assessed as reduction in colistin MIC at 15 uM incubated for 16 hrs by broth microdilution method (reference value: 512 ug/ml); format: functional; conditions: B9, 16 h
[10] = tested on: Klebsiella pneumoniae; test: Potentiation of colistin-induced antibacterial activity against Klebsiella pneumoniae B9 assessed as reduction in colistin MIC at 10 uM incubated for 16 hrs by broth microdilution method (reference value: 512 ug/ml); format: functional; conditions: B9, 16 h
Outline: (§2)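 Colistin MIC was measured against chromosomally colistin-resistant strains (K. pneumoniae B9, C3; A. baumannii 4106, among four strains) with adjuvant at fixed levels from 20 μM down to 7.5 μM. Fold reduction was reported against colistin alone, with the CLSI breakpoint taken as ≤2 μg/mL.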

[11] = tested on: Klebsiella pneumoniae; test: Potentiation of colistin-induced antibacterial activity against Klebsiella pneumoniae B9 assessed as reduction in colistin MIC at 5 uM incubated for 16 hrs by broth microdilution method (reference value: 512 ug/ml); format: functional; conditions: B9, 16 h
[12] = tested on: Klebsiella pneumoniae; test: Potentiation of colistin-induced antibacterial activity against Klebsiella pneumoniae C3 assessed as reduction in colistin MIC at 15 uM incubated for 16 hrs by broth microdilution method (reference value: 512 ug/ml); format: functional; conditions: C3, 16 h
[13] = tested on: Klebsiella pneumoniae; test: Potentiation of colistin-induced antibacterial activity against Klebsiella pneumoniae C3 assessed as reduction in colistin MIC at 10 uM incubated for 16 hrs by broth microdilution method (reference value: 512 ug/ml); format: functional; conditions: C3, 16 h
[14] = tested on: Klebsiella pneumoniae; test: Potentiation of colistin-induced antibacterial activity against Klebsiella pneumoniae C3 assessed as reduction in colistin MIC at 5 uM incubated for 16 hrs by broth microdilution method (reference value: 512 ug/ml); format: functional; conditions: C3, 16 h
[15] = tested on: Acinetobacter baumannii; test: Potentiation of colistin-induced antibacterial activity against Acinetobacter baumannii 3941 assessed as reduction in colistin MIC at 10 uM incubated for 16 hrs by broth microdilution method (reference value: 512 ug/ml); format: functional; conditions: Acinetobacter baumannii, 3941, 16 h
[16] = tested on: Acinetobacter baumannii; test: Potentiation of colistin-induced antibacterial activity against Acinetobacter baumannii 4106 assessed as reduction in colistin MIC at 20 uM incubated for 16 hrs by broth microdilution method (reference value: 1024 ug/ml); format: functional; conditions: Acinetobacter baumannii, 4106, 16 h
[17] = tested on: Acinetobacter baumannii; test: Potentiation of colistin-induced antibacterial activity against Acinetobacter baumannii 4106 assessed as reduction in colistin MIC at 15 uM incubated for 16 hrs by broth microdilution method (reference value: 1024 ug/ml); format: functional; conditions: Acinetobacter baumannii, 4106, 16 h
[18] = tested on: Acinetobacter baumannii; test: Potentiation of colistin-induced antibacterial activity against Acinetobacter baumannii 4106 assessed as reduction in colistin MIC at 10 uM incubated for 16 hrs by broth microdilution method (reference value: 1024 ug/ml); format: functional; conditions: Acinetobacter baumannii, 4106, 16 h
[19] = tested on: Acinetobacter baumannii; test: Potentiation of colistin-induced antibacterial activity against Acinetobacter baumannii 4106 assessed as reduction in colistin MIC at 7.5 uM incubated for 16 hrs by broth microdilution method (reference value: 1024 ug/ml); format: functional; conditions: Acinetobacter baumannii, 4106, 16 h; outline: as §2
[20] = tested on: Acinetobacter baumannii; test: Potentiation of colistin-induced antibacterial activity against Acinetobacter baumannii 4106 assessed as reduction in colistin MIC at 5 uM incubated for 16 hrs by broth microdilution method (reference value: 1024 ug/ml); format: functional; conditions: Acinetobacter baumannii, 4106, 16 h
[21] = tested on: Acinetobacter baumannii; test: Potentiation of colistin-induced antibacterial activity against Acinetobacter baumannii 17978 harbouring mcr-1 gene assessed as colistin sensitization activity at 30 uM incubated for 16 hrs by broth microdilution method; format: functional, organism-based
[22] = Cytotoxicity against mouse 4T1 cells assessed as reduction in cell viability in presence of 1 ug/ml colistin incubated for 18 hrs by MTT assay; format: cell-based
Outline: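 4T1 mouse mammary tumor cells exposed to compound for 18 h, alone or together with colistin at 1 μg/mL. Medium then aspirated and replaced with 0.5 mg/mL MTT in culture medium for colorimetric viability read-out. CT50 taken as the concentration giving 50% cell viability.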

[23] = tested on: Acinetobacter baumannii; test: Antivirulence activity in Acinetobacter baumannii 4106 infected Galleria mellonella larvae model assessed as survival rate at 50 mg/kg measured at 24 hrs interval over 4 days; format: functional
Outline: (§3)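 A. baumannii 4106 was given to Galleria mellonella larvae at 6 × 10^5 CFU, the lethal inoculum found by dose escalation. Larvae were treated with colistin 50 mg/kg, adjuvant 50 mg/kg, colistin plus adjuvant (50 mg/kg each), or tigecycline 100 mg/kg as positive control. Survival was scored out to day 4.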

[24] = tested on: Acinetobacter baumannii; test: Antivirulence activity in Acinetobacter baumannii 4106 infected Galleria mellonella larvae model assessed as survival rate in presence of colistin at 50 mg/kg measured at 24 hrs interval over 4 days (reference value: 7 %); format: functional; outline: as §3
[25] = tested on: Klebsiella pneumoniae; test: Potentiation of colistin-induced antibacterial activity against Klebsiella pneumoniae 2210291 harbouring mcr-1 gene assessed as reduction in colistin MIC at 15 uM incubated for 16 hrs by broth microdilution method; format: functional, organism-based; outline: as §1
[26] = tested on: Acinetobacter baumannii; test: Potentiation of colistin-induced antibacterial activity against Acinetobacter baumannii 17978 harbouring mcr-1 gene assessed as reduction in colistin MIC at 15 uM incubated for 16 hrs by broth microdilution method; format: functional, organism-based; outline: as §1

O=C(NCCc1c[nH]c2ccc(Br)cc12)Nc1cc(Cl)c(Br)c(Cl)c1
MIC [1]: 0.25 µg/mL
MIC [2]: 1 µg/mL
MIC [3]: 0.5 µg/mL
MIC [4]: 0.5 µg/mL
Activity [5]: Active
MIC [6]: 2 µg/mL
MIC [7]: 1 µg/mL
MIC [8]: ≤ 0.25 µg/mL
MIC [9]: ≤ 0.25 µg/mL
MIC [10]: ≤ 0.25 µg/mL
MIC [11]: 0.5 µg/mL
MIC [12]: 0.5 µg/mL
MIC [13]: 1 µg/mL
MIC [14]: 4 µg/mL
MIC [15]: 4 µg/mL
MIC [16]: ≤ 0.5 µg/mL
MIC [17]: ≤ 0.5 µg/mL
MIC [18]: 1 µg/mL
MIC [19]: 1 µg/mL
MIC [20]: 4 µg/mL
Activity [21]: Active
CC50 at 18 h [22]: 64.9 µM
Activity [23]: 0%
Activity [24]: 47%
Activity [25]: Active
Activity [26]: Active
